Test results taken from ChEMBL document CHEMBL2424572 (J Med Chem, 2013).

Experiments:
[1] = target: Matrix metalloproteinase-9 (Homo sapiens, UniProt P14780); test: Inhibition of MMP-9 (unknown origin) using 7-methoxycoumarin-4-yl)acetyl-Pro-Leu-Gly-Leu-(3-(2,4-dinitrophenyl)-L-2,3-diamino-propionyl)Ala-Arg-NH2 as substrate preincubated for 30 mins followed by substrate addition by fluorescence assay
Summary of the method: (§1)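 Activated MMP (2 nM) preincubated with inhibitor (10 pM to 1 mM) in 50 mM Tris-HCl pH 7.5, 0.2 M NaCl, 5 mM CaCl2, 20 μM ZnSO4, 0.05% Brij 35, 37 °C for 30 min.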

Collagenase 3 = Collagenase 3 (Homo sapiens, UniProt P45452); test: Inhibition of MMP-13 (unknown origin) using 7-methoxycoumarin-4-yl)acetyl-Pro-Leu-Gly-Leu-(3-(2,4-dinitrophenyl)-L-2,3-diamino-propionyl)Ala-Arg-NH2 as substrate preincubated for 30 mins followed by substrate addition by fluorescence assay; summary of the method: as §1
Neutrophil collagenase = Neutrophil collagenase (Homo sapiens, UniProt P22894); test: Inhibition of MMP-8 (unknown origin) using 7-methoxycoumarin-4-yl)acetyl-Pro-Leu-Gly-Leu-(3-(2,4-dinitrophenyl)-L-2,3-diamino-propionyl)Ala-Arg-NH2 as substrate preincubated for 30 mins followed by substrate addition by fluorescence assay; summary of the method: as §1
Chain of Neutrophil collagenase (P22894 whole entry): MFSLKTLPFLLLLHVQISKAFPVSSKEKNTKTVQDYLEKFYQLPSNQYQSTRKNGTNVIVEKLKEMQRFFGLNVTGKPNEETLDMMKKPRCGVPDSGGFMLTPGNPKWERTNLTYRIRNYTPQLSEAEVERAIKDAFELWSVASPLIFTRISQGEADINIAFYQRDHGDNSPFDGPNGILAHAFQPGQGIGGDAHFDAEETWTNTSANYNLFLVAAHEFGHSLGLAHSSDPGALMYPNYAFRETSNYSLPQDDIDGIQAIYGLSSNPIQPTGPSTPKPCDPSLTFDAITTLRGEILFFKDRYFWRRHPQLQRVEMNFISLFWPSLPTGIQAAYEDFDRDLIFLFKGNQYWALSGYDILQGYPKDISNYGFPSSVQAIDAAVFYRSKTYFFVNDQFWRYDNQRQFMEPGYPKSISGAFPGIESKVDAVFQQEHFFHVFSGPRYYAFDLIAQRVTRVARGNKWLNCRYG

[2] = target: 72 kDa type IV collagenase (Homo sapiens, UniProt P08253); test: Inhibition of MMP-2 (unknown origin) using 7-methoxycoumarin-4-yl)acetyl-Pro-Leu-Gly-Leu-(3-(2,4-dinitrophenyl)-L-2,3-diamino-propionyl)Ala-Arg-NH2 as substrate preincubated for 30 mins followed by substrate addition by fluorescence assay; summary of the method: as §1
Chain of 72 kDa type IV collagenase (P08253 whole entry): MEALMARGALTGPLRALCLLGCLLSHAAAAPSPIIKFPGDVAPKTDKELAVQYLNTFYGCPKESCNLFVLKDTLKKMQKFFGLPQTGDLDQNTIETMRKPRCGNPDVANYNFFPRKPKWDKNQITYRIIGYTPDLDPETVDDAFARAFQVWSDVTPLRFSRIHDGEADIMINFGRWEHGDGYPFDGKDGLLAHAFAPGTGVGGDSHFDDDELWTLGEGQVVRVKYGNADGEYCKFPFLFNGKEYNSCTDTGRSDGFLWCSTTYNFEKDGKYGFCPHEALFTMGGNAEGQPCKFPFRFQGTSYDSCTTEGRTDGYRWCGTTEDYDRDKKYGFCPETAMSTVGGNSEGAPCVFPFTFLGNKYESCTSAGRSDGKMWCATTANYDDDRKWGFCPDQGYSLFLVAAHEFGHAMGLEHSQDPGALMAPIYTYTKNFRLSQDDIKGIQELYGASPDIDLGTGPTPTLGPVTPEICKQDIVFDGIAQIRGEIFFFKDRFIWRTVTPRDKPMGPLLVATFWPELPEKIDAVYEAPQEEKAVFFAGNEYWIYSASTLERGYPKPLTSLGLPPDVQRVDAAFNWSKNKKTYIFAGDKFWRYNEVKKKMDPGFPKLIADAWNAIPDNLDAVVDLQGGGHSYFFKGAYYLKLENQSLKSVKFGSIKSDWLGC

Lung = test: Biodistribution in […] mouse lung at 250 kBq/g, iv after 90 to 120 mins by PET analysis; assay type: ADME, organism-based; settings: in vivo
Summary of the method: (§2)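 Tracer dosed at 250 kBq/g body weight as a tail-vein bolus (100 μL, flushed with 100 μL saline) into C57/Bl6 mice, then PET scanning on a submillimeter-resolution small-animal scanner. Time-activity curves were drawn for regions of interest as %ID; images cover frames up to 90−120 min p.i.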

Mus musculus [3] = test: Biodistribution in wild type CD1 mouse small intestine assessed as metabolite 1 at 11.1 MBq, iv measured at 30 mins by gamma counting-based HPLC analysis; assay type: ADME, organism-based; settings: in vivo, 0.5 h
Summary of the method: (§3)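 About 11.1 MBq injected by tail vein (≤200 μL) into three mice, killed 30 min p.i. Tissues weighed and homogenized in 1% SDS/PBS, extracted with acetonitrile/acetic acid, frozen on dry ice, thawed, centrifuged 13000 rpm 8 min. Supernatants gamma-counted against a dose aliquot for %ID/g, then radio-HPLC on C18 (acetonitrile/water, 0.05% TFA).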

Mus musculus [4] = test: Biodistribution in wild type CD1 mouse gall bladder assessed as metabolite 4 at 11.1 MBq, iv measured at 30 mins by gamma counting-based HPLC analysis; assay type: ADME, organism-based; settings: in vivo, 0.5 h; summary of the method: as §3
Mus musculus [5] = test: Biodistribution in wild type CD1 mouse gall bladder assessed as metabolite 5 at 11.1 MBq, iv measured at 30 mins by gamma counting-based HPLC analysis; assay type: ADME, organism-based; settings: in vivo, 0.5 h; summary of the method: as §3
Mus musculus [6] = test: Biodistribution in […] mouse myocardium at 250 kBq/g, iv after 90 to 120 mins by PET analysis; assay type: ADME, organism-based; settings: in vivo; summary of the method: as §2
Muscle tissue = test: Biodistribution in […] mouse muscle at 250 kBq/g, iv after 90 to 120 mins by PET analysis; assay type: ADME, organism-based; settings: in vivo; summary of the method: as §2
Serum = test: Metabolic stability in mouse serum at 5 MBq after 30 to 120 mins by radio-HPLC analysis; assay type: ADME, cell-free
Summary of the method: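 PBS-formulated radioligand (20 μL, 5 MBq) added to 200 μL mouse serum at 37 °C. 20 μL samples taken at 10−120 min, quenched in MeOH/CH2Cl2 1:1 and centrifuged 2 min. Organic layer analysed by radio-HPLC, isocratic 35% CH3CN/water (0.1% TFA) for 13 min, then gradient.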

Mus musculus [7] = test: Biodistribution in wild type CD1 mouse gall bladder assessed as metabolite 1 at 11.1 MBq, iv measured at 30 mins by gamma counting-based HPLC analysis; assay type: ADME, organism-based; settings: in vivo, 0.5 h; summary of the method: as §3
Mus musculus [8] = test: Biodistribution in wild type CD1 mouse gall bladder assessed as metabolite 2 at 11.1 MBq, iv measured at 30 mins by gamma counting-based HPLC analysis; assay type: ADME, organism-based; settings: in vivo, 0.5 h; summary of the method: as §3
Mus musculus [9] = test: Biodistribution in wild type CD1 mouse small intestine assessed as metabolite 3 at 11.1 MBq, iv measured at 30 mins by gamma counting-based HPLC analysis; assay type: ADME, organism-based; settings: in vivo, 0.5 h; summary of the method: as §3
Mus musculus [10] = test: Biodistribution in wild type CD1 mouse small intestine assessed as metabolite 5 at 11.1 MBq, iv measured at 30 mins by gamma counting-based HPLC analysis; assay type: ADME, organism-based; settings: in vivo, 0.5 h; summary of the method: as §3
Kidney = test: Biodistribution in wild type CD1 mouse kidney assessed as metabolite 3 at 11.1 MBq, iv measured at 30 mins by gamma counting-based HPLC analysis; assay type: ADME, organism-based; settings: in vivo, 0.5 h; summary of the method: as §3
Brain = test: Biodistribution in […] mouse brain at 250 kBq/g, iv after 90 to 120 mins by PET analysis; assay type: ADME, organism-based; settings: in vivo; summary of the method: as §2
[11] = 1-octanol-PBS buffer partition coefficient, log D of the compound at 20 kBq after 1 min by gamma counting analysis; assay type: physicochemical

Chain of Matrix metalloproteinase-9 (P14780 whole entry): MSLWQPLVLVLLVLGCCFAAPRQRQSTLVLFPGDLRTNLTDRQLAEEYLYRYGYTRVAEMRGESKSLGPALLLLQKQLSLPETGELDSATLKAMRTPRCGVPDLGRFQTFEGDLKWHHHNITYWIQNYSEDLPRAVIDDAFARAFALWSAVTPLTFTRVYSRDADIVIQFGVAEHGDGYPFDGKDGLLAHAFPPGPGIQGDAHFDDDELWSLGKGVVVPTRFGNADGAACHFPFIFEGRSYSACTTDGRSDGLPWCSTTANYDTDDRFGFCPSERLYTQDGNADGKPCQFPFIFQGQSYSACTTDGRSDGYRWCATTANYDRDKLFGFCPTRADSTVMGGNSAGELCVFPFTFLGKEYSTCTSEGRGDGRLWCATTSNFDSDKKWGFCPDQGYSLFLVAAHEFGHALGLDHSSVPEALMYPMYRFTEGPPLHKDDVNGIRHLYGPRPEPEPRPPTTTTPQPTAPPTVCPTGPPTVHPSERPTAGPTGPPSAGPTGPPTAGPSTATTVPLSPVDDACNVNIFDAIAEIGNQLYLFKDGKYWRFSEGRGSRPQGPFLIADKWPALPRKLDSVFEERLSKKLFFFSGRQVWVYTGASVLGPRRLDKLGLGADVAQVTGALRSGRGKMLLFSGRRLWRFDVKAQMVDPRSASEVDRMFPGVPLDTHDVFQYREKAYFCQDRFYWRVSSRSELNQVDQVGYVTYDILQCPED

SMILES	IC50 [1] [nM]	IC50 (Collagenase 3) [nM]	IC50 (Neutrophil collagenase) [nM]	IC50 [2] [nM]	also measured
COc1ccc(S(=O)(=O)N(CCn2cc(CCCCOc3cccnc3F)nn2)[C@@H](C(=O)NO)C(C)C)cc1	0.3	0.04	0.5	0.9	–
Cc1ccc(S(=O)(=O)N(CCN=[N+]=[N-])[C@@H](C(=O)NO)C(C)C)cc1	4	1	1	4	–
COc1ccc(S(=O)(=O)N(CCN=[N+]=[N-])[C@@H](C(=O)NO)C(C)C)cc1	6	9	2	0.9	–
COc1ccc(S(=O)(=O)N(CCn2cc(CN(C)S(=O)(=O)c3ccc(F)cc3)nn2)[C@@H](C(=O)NO)C(C)C)cc1	3	1	1	3	–
CC(C)[C@H](C(=O)NO)N(CCn1cc(CCCCOc2cccnc2F)nn1)S(=O)(=O)c1ccc(OCCF)cc1	0.8	0.07	0.05	0.4	–
COc1ccc(S(=O)(=O)N(CCn2cc(CCCF)nn2)[C@@H](C(=O)NO)C(C)C)cc1	0.07	0.05	0.4	0.7	–
Cc1ccc(S(=O)(=O)N(CCn2cc(COCCOCCOCCOCCOCCF)nn2)[C@@H](C(=O)NO)C(C)C)cc1	0.4	0.1	2	3	–
CC(C)[C@H](C(=O)NO)N(Cc1cn(CCOCCOCCOCCF)nn1)S(=O)(=O)c1ccc(OCCF)cc1	0.2	0.6	0.2	2	–
COc1ccc(S(=O)(=O)N(CCn2cc(CCC[18F])nn2)[C@@H](C(=O)NO)C(C)C)cc1	–	–	–	–	Drug uptake (Lung): Not Active; Drug uptake (Mus musculus [3]): 4.32 % ID/g; Drug uptake (Mus musculus [4]): 15.97 % ID/g; Drug uptake (Mus musculus [5]): 3.55 % ID/g; Drug uptake (Mus musculus [6]): Not Active; Drug uptake (Muscle tissue): Not Active; Stability (Serum): Stable; Drug uptake (Mus musculus [7]): 6.21 % ID/g; Drug uptake (Mus musculus [8]): 7.1 % ID/g; Drug uptake (Mus musculus [9]): 30.27 % ID/g; Drug uptake (Mus musculus [10]): 2.47 % ID/g; Drug uptake (Kidney): 0.67 % ID/g; Drug uptake (Brain): Not Active; logD at 1 min [11]: 1.25
CC(C)[C@H](C(=O)NO)N(CCn1cc(COCCOCCOCCOCCOCCF)nn1)S(=O)(=O)c1ccc(OCCF)cc1	10	7	35	5	–
COc1ccc(S(=O)(=O)N(CCn2cc(CNS(=O)(=O)c3ccc(F)cc3)nn2)[C@@H](C(=O)NO)C(C)C)cc1	0.6	0.09	0.2	5	–
CC(C)[C@H](C(=O)NO)N(CCn1cc(CCCF)nn1)S(=O)(=O)c1ccc(OCCF)cc1	2	0.07	0.4	2	–
Cc1ccc(S(=O)(=O)N(CCn2cc(CCCF)nn2)[C@@H](C(=O)NO)C(C)C)cc1	3	0.3	0.9	2	–
CC(C)[C@H](C(=O)NO)N(Cc1cn(CCOCCOCCOCCOc2cccnc2F)nn1)S(=O)(=O)c1ccc(OCCF)cc1	0.2	0.3	0.3	0.5	–
CC(C)[C@H](C(=O)NO)N(CCn1cc(CN(C)S(=O)(=O)c2ccc(F)cc2)nn1)S(=O)(=O)c1ccc(OCCF)cc1	11	1	5	9	–
CC(C)[C@H](C(=O)NO)N(CCN=[N+]=[N-])S(=O)(=O)c1ccc(OCCF)cc1	4	1	1	4	–
CC(C)[C@H](C(=O)NO)N(Cc1cn(CCF)nn1)S(=O)(=O)c1ccc(OCCF)cc1	7	0.7	2	2	–
CC(C)[C@H](C(=O)NO)N(CCn1cc(CNS(=O)(=O)c2ccc(F)cc2)nn1)S(=O)(=O)c1ccc(OCCF)cc1	3	0.1	0.7	4	–
Cc1ccc(S(=O)(=O)N(CCn2cc(CCCCOc3cccnc3F)nn2)[C@@H](C(=O)NO)C(C)C)cc1	6	3	4	3	–
COc1ccc(S(=O)(=O)N(CCn2cc(COCCOCCOCCOCCOCCF)nn2)[C@@H](C(=O)NO)C(C)C)cc1	2	6	1	4	–
